An excerpt weighted towards active compounds, which were near 11% of everything screened.
WT yeast gro inh – growth inhibition of WT yeast, mitochondrial fusion screen; mitochondrial fusion phenotypic screen, WT strain; inhibition, % at 10 µM; actives 2.1% (n = 190,000); in the data active means inhibition above about 58%; tested in S. cerevisiae
Diaph inh CS – inhibits diaphorase or chemically oxidizes, flagging diaphorase assay artifacts; diaphorase resazurin-to-resorufin fluorescence, NADH, 16 min; bacterial (C. kluyveri) enzyme, not human; inhibition, % at 20 µM; actives 0.69% (n = 190,000); AID 1217;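 active means primary screen inhibition at 20 µM above a set limit, cut at about 50% in these data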
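System: Bacterial diaphorase enzyme (C. kluyveri) | Incubation: 16-min room-temperature incubation before reading | Benchmarks: No-NADH positive control and DMSO neutral control | Measured by: Resorufin fluorescence 544/590 nm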
L major viab – Leishmania major promastigote growth inhibition; AID 1063; Leishmania major promastigotes, resazurin fluorescence viability; inhibition, % at 10 µM; actives 9% (n = 200,000);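 further: promastigotes grown with compound for 44 hours at 28 °C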
Diaph act CS – counter-screen for diaphorase-based assays: diaphorase activators and chemical reducers | AID 1229 | activation factor at 20 µM | Diaphorase/resazurin coupled assay, resorufin fluorescence, 16 min; active compounds read high; 1 = vehicle wells, 0 = NADH-free wells | actives 0.005% (n = 190,000);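 active means diaphorase activity raised at least twofold by the compound at 20 µM; inactive means activation factor below 2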
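System – purified diaphorase enzyme from Clostridium kluyveri · Input – enzyme 0.07 U/mL final · Also added – final NADH 0.114 mM, resazurin 0.1 mM · Measured by – fluorescence of resorufin, 544 nm excitation, 590 nm emission · Timing – 16 min enzyme reaction, ambient temperature · Measure – resorufin increase flagging diaphorase activators or reducers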
G6PDH counter – inhibits Leuconostoc G6PDH, flagging false hits in G6PDH-based assays; Purified L. mesenteroides G6PDH, diaphorase/resazurin coupled fluorescence, 45 min; actives 0.12% (n = 200,000); AID 1020; inhibition, % at 5 µM
A number is an active result. Unless noted, no stated cut-off is given here; in the data, active means inhibition above about 50%; inactive means the rest.

What do the screens show for `Cc1ccc(CN2CCN(Cc3ccccc3)CC2)cc1`?
WT yeast gro inh: inactive; Diaph inh CS: inactive; L major viab: inactive; Diaph act CS: inactive; G6PDH counter: inactive

What do the screens show for `COc1ccc(Cl)cc1C(=O)C1CCCN(Cc2cnc(C)s2)C1` (stereo unspecified)?
WT yeast gro inh: inactive; Diaph inh CS: inactive; L major viab: 78; Diaph act CS: inactive; G6PDH counter: inactive

Results for CC(=NCc1cccnc1)c1c(O)n(-c2ccccc2C)c(=O)[nH]c1=O ?
WT yeast gro inh: inactive; Diaph inh CS: inactive; L major viab: inactive; Diaph act CS: inactive; G6PDH counter: inactive

What do the screens show for `CC1OC(NCCc2ccccc2)C(O)C(O)C1O` (stereo unspecified)?
WT yeast gro inh: inactive; Diaph inh CS: inactive; L major viab: inactive; Diaph act CS: inactive; G6PDH counter: inactive

Results for CCOC(=O)c1c(N)n(Cc2ccc(OC)cc2)c2nc3ccccc3nc12 ?
WT yeast gro inh: inactive; Diaph inh CS: inactive; L major viab: 96; Diaph act CS: inactive; G6PDH counter: inactive

What do the screens show for `COc1ccc(C(=O)Oc2cccc3cccnc23)cc1S(=O)(=O)N1CCOCC1`?
WT yeast gro inh: inactive; Diaph inh CS: inactive; L major viab: 97.9; Diaph act CS: inactive; G6PDH counter: inactive

What do the screens show for `Cc1ccc(N2Cc3ccccc3C2=N)cc1[N+](=O)[O-]`?
WT yeast gro inh: inactive; Diaph inh CS: inactive; L major viab: inactive; Diaph act CS: inactive; G6PDH counter: inactive

What do the screens show for `Cc1c(C=C2C(=O)NC(=O)NC2=O)c(=O)n(-c2ccccc2)n1C`?
WT yeast gro inh: inactive; Diaph inh CS: inactive; L major viab: inactive; Diaph act CS: inactive; G6PDH counter: inactive

What do the screens show for `COCCOC(=O)c1c(N)n(Cc2ccc(OC)cc2)c2nc3ccccc3nc12`?
WT yeast gro inh: inactive; Diaph inh CS: inactive; L major viab: 89; Diaph act CS: inactive; G6PDH counter: inactive

How did CN1c2ccc([N+](=O)[O-])cc2CC2(C(=O)NC(=O)N(c3ccc(Br)cc3)C2=O)C1c1ccccc1 (stereo unspecified) do in these assays?
WT yeast gro inh: inactive; Diaph inh CS: inactive; L major viab: 75; Diaph act CS: inactive; G6PDH counter: inactive

Results for CCCNC(=O)c1c(N)n(Cc2ccc3c(c2)OCO3)c2nc3ccccc3nc12 ?
WT yeast gro inh: inactive; Diaph inh CS: inactive; L major viab: inactive; Diaph act CS: inactive; G6PDH counter: inactive

What do the screens show for `COc1c(C)cc(C(=O)C2CCCN(Cc3ccccn3)C2)cc1C` (stereo unspecified)?
WT yeast gro inh: inactive; Diaph inh CS: inactive; L major viab: 100; Diaph act CS: inactive; G6PDH counter: inactive

Results for COc1ccc2c(c1)CC1(CN2C)C(=O)NC(=O)N(c2ccc(C)cc2)C1=O (stereo unspecified) ?
WT yeast gro inh: inactive; Diaph inh CS: inactive; L major viab: inactive; Diaph act CS: inactive; G6PDH counter: inactive

Results for CCOC(=O)C(O)(c1ccc(NC(=O)NC2CCCCC2)cc1)C(F)(F)F (stereo unspecified) ?
WT yeast gro inh: inactive; Diaph inh CS: inactive; L major viab: inactive; Diaph act CS: inactive; G6PDH counter: inactive

What do the screens show for `CCCn1cc(C(=O)O)cn1`?
WT yeast gro inh: inactive; Diaph inh CS: inactive; L major viab: inactive; Diaph act CS: inactive; G6PDH counter: inactive

What do the screens show for `CC(C)(C)N1Cc2ccccc2C1=N`?
WT yeast gro inh: inactive; Diaph inh CS: inactive; L major viab: inactive; Diaph act CS: inactive; G6PDH counter: inactive

Results for Cc1ccc(C)c(C2(O)CC(C)N(C)CC2C)c1 (stereo unspecified) ?
WT yeast gro inh: inactive; Diaph inh CS: inactive; L major viab: inactive; Diaph act CS: inactive; G6PDH counter: inactive

How did O=C1C(=O)c2cccc3cccc1c23 do in these assays?
WT yeast gro inh: inactive; Diaph inh CS: inactive; L major viab: inactive; Diaph act CS: inactive; G6PDH counter: inactive

What do the screens show for `CCCCOc1ccc(CN2CCN(CCO)CC2)cc1`?
WT yeast gro inh: inactive; Diaph inh CS: inactive; L major viab: 89.3; Diaph act CS: inactive; G6PDH counter: inactive

Results for COC(=O)CSC1=NN1c1cc(C)nc(N)n1 ?
WT yeast gro inh: inactive; Diaph inh CS: inactive; L major viab: inactive; Diaph act CS: inactive; G6PDH counter: inactive

What do the screens show for `O=C1N(c2cccc(Cl)c2)C(c2cccnc2)N2CCCN12` (stereo unspecified)?
WT yeast gro inh: inactive; Diaph inh CS: inactive; L major viab: inactive; Diaph act CS: inactive; G6PDH counter: inactive

What do the screens show for `COc1ccc(Br)cc1CN1CCN(CCO)CC1`?
WT yeast gro inh: inactive; Diaph inh CS: inactive; L major viab: inactive; Diaph act CS: inactive; G6PDH counter: inactive

How did O=C(c1ccco1)c1cn(Cc2ccc(Cl)cc2)c2ccccc12 do in these assays?
WT yeast gro inh: 69; Diaph inh CS: inactive; L major viab: 80; Diaph act CS: inactive; G6PDH counter: inactive

Results for COc1ccc(N/N=C/c2c(O)n(-c3cccc(C)c3)c(=O)[nH]c2=O)cc1 ?
WT yeast gro inh: inactive; Diaph inh CS: inactive; L major viab: 94; Diaph act CS: inactive; G6PDH counter: inactive

How did CCOC(=O)COc1ccc2c(c1)c(C(C)=O)c(C)n2Cc1ccccc1 do in these assays?
WT yeast gro inh: inactive; Diaph inh CS: inactive; L major viab: 76.2; Diaph act CS: inactive; G6PDH counter: inactive

Results for O=P(C(Cl)Cl)(N1CCCCC1)N1CCCCC1 ?
WT yeast gro inh: inactive; Diaph inh CS: inactive; L major viab: inactive; Diaph act CS: inactive; G6PDH counter: inactive

What do the screens show for `CCCCNC(=O)c1c(N)n(CCCOC)c2nc3ccccc3nc12`?
WT yeast gro inh: inactive; Diaph inh CS: inactive; L major viab: inactive; Diaph act CS: inactive; G6PDH counter: inactive

Results for Cc1oc2ccc(OC(=O)N(C)C)cc2c1C(=O)OC(C)C ?
WT yeast gro inh: 75.1; Diaph inh CS: inactive; L major viab: inactive; Diaph act CS: inactive; G6PDH counter: inactive

Results for O=C(Nc1ccncc1)c1cccn(Cc2ccccc2)c1=O ?
WT yeast gro inh: inactive; Diaph inh CS: inactive; L major viab: inactive; Diaph act CS: inactive; G6PDH counter: inactive

How did CC12CN3C(O)C(C)(C1)CC(C)(C2)C3O (stereo unspecified) do in these assays?
WT yeast gro inh: inactive; Diaph inh CS: inactive; L major viab: inactive; Diaph act CS: inactive; G6PDH counter: inactive

How did COCCNC(=O)c1c(N)n(CCC(C)C)c2nc3ccccc3nc12 do in these assays?
WT yeast gro inh: inactive; Diaph inh CS: inactive; L major viab: 100; Diaph act CS: inactive; G6PDH counter: inactive

What do the screens show for `CC(C)[C@]12O[C@H]1[C@@H]1O[C@]13[C@]1(O[C@H]1C[C@H]1C4=C(CC[C@@]13C)C(=O)OC4)[C@@H]2O`?
WT yeast gro inh: inactive; Diaph inh CS: inactive; Diaph act CS: inactive; G6PDH counter: inactive

What do the screens show for `CN(C)c1nc(OCCNC(=O)COc2ccc(Cl)cc2Cl)nc(N2CCCCC2)n1`?
WT yeast gro inh: inactive; Diaph inh CS: inactive; L major viab: inactive; Diaph act CS: inactive; G6PDH counter: inactive

What do the screens show for `CCc1ccc(OCC(=O)N2CCN(Cc3ccc4c(c3)OCO4)CC2)cc1`?
WT yeast gro inh: inactive; Diaph inh CS: inactive; L major viab: 83.3; Diaph act CS: inactive; G6PDH counter: inactive

Results for Cc1nn(Cc2ccccc2)c(C)c1C=C1C(=O)NC(=S)NC1=O ?
WT yeast gro inh: inactive; Diaph inh CS: inactive; L major viab: 60; Diaph act CS: inactive; G6PDH counter: inactive

Assay outcomes from PubChem BioAssay.
